Results published in PubChem BioAssay AID2648 (Johns Hopkins Ion Channel Center, 2010).
Among all 310,000 compounds or so, about 1,100 (0.35%) were called active.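 How the source made its calls: active means fluorescence ratio B-score, a plate-corrected score, at least three library SD, with initial intensity B-score within 5 SD; inactive means the rest.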 The full list was thinned out, with actives kept by preference.

What follows are compounds tested against Potassium voltage-gated channel subfamily KQT member 1 (Homo sapiens) (UniProt P51787) (assay: human KCNQ1 current enhancers – cell-based, thallium flux, high-throughput, primary screen (AID 2648)). Conditions: CHO-K1 KCNQ1, thallium flux FluxOR fluorescence, at 10 µM; hits give high values.
Outline: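 assay system = CHO-K1 cells stably expressing KCNQ1 | medium = assay buffer, equal DMSO in all wells | timing = 37 °C overnight plating, 90-min dark dye load, 20-min compound pretreatment | measured by = kinetic FluxOR thallium fluorescence, 10-s 1-Hz baseline, 110-s post-stimulus read | measure = fluorescence change relative to baseline, converted to B score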

Chain of Potassium voltage-gated channel subfamily KQT member 1 (Homo sapiens) (P51787 whole entry, looked up): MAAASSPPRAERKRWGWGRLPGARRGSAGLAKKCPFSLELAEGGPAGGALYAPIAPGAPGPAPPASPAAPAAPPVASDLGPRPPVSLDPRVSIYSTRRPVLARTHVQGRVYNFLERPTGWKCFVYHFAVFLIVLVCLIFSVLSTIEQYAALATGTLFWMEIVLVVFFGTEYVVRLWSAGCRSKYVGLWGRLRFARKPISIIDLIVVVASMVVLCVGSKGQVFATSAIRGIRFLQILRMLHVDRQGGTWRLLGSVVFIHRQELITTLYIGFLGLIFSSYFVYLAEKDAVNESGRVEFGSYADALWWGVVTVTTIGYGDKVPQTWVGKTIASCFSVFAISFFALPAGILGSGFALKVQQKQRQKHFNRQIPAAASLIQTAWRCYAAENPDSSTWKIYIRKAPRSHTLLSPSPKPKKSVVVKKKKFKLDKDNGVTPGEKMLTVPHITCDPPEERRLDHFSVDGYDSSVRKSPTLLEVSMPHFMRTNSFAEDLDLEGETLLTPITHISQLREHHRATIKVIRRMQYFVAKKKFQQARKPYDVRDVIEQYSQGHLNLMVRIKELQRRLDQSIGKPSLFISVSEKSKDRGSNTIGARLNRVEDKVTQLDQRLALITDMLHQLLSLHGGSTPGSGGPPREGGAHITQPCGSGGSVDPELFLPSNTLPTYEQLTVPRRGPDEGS

Compound	B-score
CC(Cc1ccccc1)NC=O (stereo not given)	inactive
CCN(CC)C(=O)c1ccc(NC(=O)c2sccc2-c2ccccc2)cc1	inactive
COc1cc(-n2c(=S)[nH]c3ccc(C)cc3c2=O)c(Cl)cc1Cl	8 (active)
C/C=C/CC1(CC)C(=O)NC(=S)NC1=O	inactive
Cc1ccc2c(c1)C1CN(C)CCC1N2C(=O)Cn1nnc(-c2ccccc2F)n1 (stereo not given)	inactive
